Activity data for 5 compounds are collected here from ChEMBL document CHEMBL1152977, “Phenolic glycosides from Alangium salviifolium leaves with inhibitory activity on LPS-induced NO, PGE(2), and TNF-alpha production” (Bioorg Med Chem Lett, 2009).

Data set [1] concerns RAW264.7. The data set is described as follows: Antiinflammatory activity in LPS-stimulated mouse RAW264.7 cells assessed as NO production at 10 uM treated 1 hr before LPS challenge measured after 24 hrs by Griess reagent assay (RVb= 28.72 +/- 1.31 uM). Type of data set: functional. The method in brief:
(§1)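 Culture medium (phenol red-free) collected after 1 h compound pretreatment then 24 h with LPS 1 µg/mL; mixed 1:1 with Griess reagent (1% sulfanilamide in 5% phosphoric acid plus 0.1% naphthylethylenediamine-HCl), 10 min room temperature, absorbance 550 nm. Nitrite quantified against NaNO2 serial-dilution standard curve, fresh medium as blank. L-NIL 10 µM positive control; means ± S.E.M., three independent experiments.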
(In general: Griess reagent forms a coloured azo dye with nitrite.)

Data set [2] concerns RAW264.7. The data set is described as follows: Antiinflammatory activity in LPS-stimulated mouse RAW264.7 cells assessed as PGE2 production at 10 uM treated 1 hr before LPS challenge measured after 24 hrs by enzyme immunoassay (RVb=11.5 +/- 0.36 uM). The format is functional.
Data set [3] relates to RAW264.7. Nature of the data set: Cytotoxicity against LPS-stimulated mouse RAW264.7 cells assessed as cell viability at 50 uM after 24 hrs by MTT assay. Type of data set: cell-based. The note with it: raw264.7, 24 h. Put shortly:
(§2)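 MTT viability assay on RAW 264.7 cells at up to 50 µM for 24 h, run both with and without LPS.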

Data set [4] relates to RAW264.7. Nature of the data set: Cytotoxicity against mouse RAW264.7 cells assessed as cell viability at 50 uM after 24 hrs by MTT assay. The format is cell-based. The settings on record: raw264.7, 24 h. The method in brief: as §2
In data set [5] the test system is RAW264.7. The data set is described as follows: Antiinflammatory activity in mouse RAW264.7 cells assessed as inhibition of LPS-stimulated NO production treated 1 hr before LPS challenge measured after 24 hrs by Griess reagent assay. The format is functional, cell-based. Put shortly: as §1
Data set [6] relates to RAW264.7. Nature of the data set: Antiinflammatory activity in mouse RAW264.7 cells assessed as decrease in LPS-stimulated PGE2 production treated 1 hr before LPS challenge measured after 24 hrs by enzyme immunoassay. Type of data set: functional, cell-based. The method in brief:
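Cells pre-incubated 1 h with compound (5, 25, 50 µM tested), then LPS 1 µg/mL for 24 h; PGE2 in culture medium quantified by EIA kit per manufacturer. NS-398 10 µM positive control; means ± S.E.M. of three independent experiments, Student's t-test versus LPS-treated group.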

In data set [7] the test system is RAW264.7. Nature of the data set: Antiinflammatory activity in LPS-stimulated mouse RAW264.7 cells assessed as TNFalpha production at 5 uM treated 1 hr before LPS challenge measured after 24 hrs by enzyme immunoassay (RVb=46.7 +/- 4.8 uM). Type of data set: functional.
The subject of data set [8] is RAW264.7. The data set is described as follows: Antiinflammatory activity in LPS-stimulated mouse RAW264.7 cells assessed as TNFalpha production at 25 uM treated 1 hr before LPS challenge measured after 24 hrs by enzyme immunoassay (RVb=46.7 +/- 4.8 uM). Type of data set: functional.
Data set [9] deals with RAW264.7. Nature of the data set: Antiinflammatory activity in LPS-stimulated mouse RAW264.7 cells assessed as TNFalpha production at 50 uM treated 1 hr before LPS challenge measured after 24 hrs by enzyme immunoassay (RVb=46.7 +/- 4.8 uM). Type of data set: functional.

Take `CC(=N)NCCCC[C@H](N)C(=O)O` [L-NIL]: the Activity in data set [1] was determined as 11.3 µM.

As to `CS(=O)(=O)Nc1ccc([N+](=O)[O-])cc1OC1CCCCC1` [NS-398], the Activity in [2] came to 3.2 ng/mL.

As for `O=C(OCc1ccc(O[C@@H]2O[C@H](CO)[C@@H](O)[C@H](O)[C@H]2O)c(O)c1)c1ccccc1` [SALVIIFOSIDE A], the Activity result in data set [3] was “Non-toxic”; in [4], “Non-toxic”; in data set [5] it was “Dose-dependent effect”; in data set [6], “Dose-dependent effect”.

In the case of `O=C(/C=C/c1ccccc1O)OCc1ccc(O[C@@H]2O[C@H](CO)[C@@H](O)[C@H](O)[C@H]2O)c(O)c1` [SALVIIFOSIDE B], the Activity result was “Non-toxic” in data set [3]; “Non-toxic” in data set [4]; “Dose-dependent effect” in [5]; “Dose-dependent effect” in data set [6]; 43.2 ng/mL in [7]; 24.4 ng/mL in data set [8]. For the same compound, the Activity in data set [9] stood at 11.2 ng/mL.

In the case of `COc1ccccc1/C=C/C(=O)OCc1ccc(O[C@@H]2O[C@H](CO)[C@@H](O)[C@H](O)[C@H]2O)c(O)c1` [SALVIIFOSIDE C], the Activity result in [3] is “Non-toxic”; in data set [4] it was “Non-toxic”; in [5], “Dose-dependent effect”; in [6], “Dose-dependent effect”.
